Results of several laboratories.
Protocols differ between the studies behind these lines.
Target: Cytochrome P450 2D6 (CYP2D6, Homo sapiens, UniProt P10635)

| Compound | assay | test system | setting | measurement | value |
| --- | --- | --- | --- | --- | --- |
| Nc1nc(N)c2nc(CNc3cccc4ccccc34)cnc2n1 | enzyme activity, inhibitor, luciferase |  | 10 µM | inhibition | 102% |
| C=CC(=O)Nc1cc(Nc2nccc(Nc3cc(Cl)c(F)cc3C(C)(C)O)n2)c(OC)cc1N1CC[C@@H](N(C)C)C1 | enzyme activity, inhibitor | human, liver microsomes | 10 µM | inhibition | < 20% |
| COCCc1ccc(OCC(O)CNC(C)C)cc1 (centres unmarked) |  | human, plasma | oral, 100 mg, single dose, healthy volunteers | AUC(0-inf) | 770 ng·h/mL |
| CC1(CO)C(O[C@@H]2O[C@H](C(=O)O)[C@@H](O)[C@H](O)[C@H]2O)CC[C@@]2(C)C1CC[C@]1(C)C2CC=C2[C@H]3CC(C)(C)[C@H](O)[C@@H](O)[C@]3(CO)[C@H](O)C[C@]21C (some centres unmarked) | enzyme activity, inhibitor, mass spectrometry | human, liver microsomes |  | IC50 | > 90 µg/mL |
| CCc1cc(/C(C)=N/OCc2ccc(C3CCCCC3)c(C(F)(F)F)c2)ccc1CN1CC(C(=O)O)C1 | enzyme activity, inhibitor | human, liver microsomes | 200 µM, 20 min | inhibition | 17.4% |
| CC(=O)c1cccc(OCc2cc(C(=O)N(C)[C@@H](C)c3ccccn3)no2)c1 | enzyme activity, inhibitor | human, liver microsomes |  | IC50 | > 30 µM |
| CN(Cc1cnc2nc(N)nc(N)c2n1)c1ccc(C(=O)N2CCCCC2)cc1 | enzyme activity, inhibitor, luciferase |  | 10 µM | inhibition | -23.3% |
| C[C@H]1C[C@@H](N2C(=N)N[C@](C)(c3cccc(NC(=O)c4cccc(C#N)c4)c3Cl)CC2=O)CCO1 | enzyme activity, inhibitor | human, liver microsomes | 20 µM, 15 min | inhibition | 45% |
| Cc1nc2c([nH]1)c(=O)n(C)c(=O)n2Cc1ccco1 | enzyme activity, inhibitor | human, liver microsomes | 40 µM | inhibition | -35% |
| Cc1cccc(F)c1N1CCC(N2Cc3cn(CC(C)(F)F)nc3N(Cc3ccccc3C(F)(F)F)C2=O)CC1 | enzyme activity, inhibitor | human, liver microsomes |  | IC50 | > 10 µM |
| Cc1ccc(C(=O)N2CCOC[C@H]2Cc2cccc(-n3nccn3)c2)c(-n2nccn2)c1 | enzyme activity, inhibitor | human, liver microsomes | 100 µM | inhibition | 33% |
| NC(=O)C1CCN(C(=O)Cc2ccc(N(CCCO)Cc3cnc4nc(N)nc(N)c4n3)cc2)CC1 | enzyme activity, inhibitor, luciferase |  | 10 µM | inhibition | -15.4% |
| C=C[C@H]1C[N@@]2CC[C@H]1C[C@@H]2[C@@H](O)c1ccnc2ccc(OC)cc12 | enzyme activity, inhibitor | human, liver microsomes | 1 µM | inhibition | 80.8% |
| CCN(Cc1cnc2nc(N)nc(N)c2n1)c1ccc(C(=O)N2CCC(C(=O)OC)CC2)cc1 | enzyme activity, inhibitor, luciferase |  | 10 µM | inhibition | -20% |
| Nc1ccc(S(=O)(=O)Nc2ccnn2-c2ccccc2)cc1 | enzyme activity, inhibitor | human, liver microsomes | 10 µM | inhibition | -23% |
| NC(=O)C1CCCN1C(=O)Cc1ccc(N(CCCO)Cc2cnc3nc(N)nc(N)c3n2)cc1 (centres unmarked) | enzyme activity, inhibitor, luciferase |  | 10 µM | inhibition | -13.9% |
| O=C(N[C@H](Cc1c[nH]c2ccccc12)C(=O)Nc1ccncc1)c1ccc(-c2cc(F)ccc2F)cc1F | enzyme activity, inhibitor | human, liver microsomes | 1 µM | inhibition | 47% |
